Measurements taken from ChEMBL document CHEMBL1770120 (Eur J Med Chem, 2011).

How the values were obtained:
[1] = Mean residence time in Sprague-Dawley rat at 5 mg/kg, iv by LC-MS/MS analysis; type: ADME, organism-based; design: dose 5 mg/kg, route intravenous; conditions: in vivo
Procedure, shortened: (§1)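 Male Sprague-Dawley rats (200–220 g), five per group, fasted from the evening before dosing until 2 h post-dose. Single i.v. dose of 5 mg/kg in cremophor:ethanol (1:1) diluted with sterile 0.154 M NaCl, given at 10 ml/kg. Plasma sampled 5–1440 min. Plasma kept at -20 °C and assayed by LC-MS-MS after liquid–liquid extraction. Parameters from mean plasma concentrations by non-compartmental analysis.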

[2] = Cytotoxicity against human HL60-0607-2 cells after 72 hrs by SRB assay; type: functional, cell-based
Procedure, shortened: (§2)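 Cells grown in RPMI 1640 with 10% FBS at 37 °C under 5% CO2 and seeded at 0.4–1.0 × 10^4 cells/well. Compounds added after 24 h from DMSO stock, at least five concentrations, final DMSO ≤0.1%. Exposure 72 h. Growth read by SRB staining at OD 520 nm. Three experiments, each in quadruplicate. IC50 taken from survival (%) versus concentration curves.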

[3] = Cytotoxicity against multidrug-resistant human KBR-0602 cells after 72 hrs by SRB assay; type: functional, cell-based; conditions: KBR-0602, 72 h; procedure, shortened: as §2
[4] = Cytotoxicity against multidrug-resistant human KBR-0530 cells after 72 hrs by SRB assay; type: functional, cell-based; conditions: KBR-0530, 72 h; procedure, shortened: as §2
[5] = AUC (0 to t) in Sprague-Dawley rat at 5 mg/kg, iv by LC-MS/MS analysis; type: ADME, organism-based; design: dose 5 mg/kg, route intravenous; conditions: plasma; procedure, shortened: as §1
[6] = Total plasma clearance in Sprague-Dawley rat at 5 mg/kg, iv by LC-MS/MS analysis; type: ADME, organism-based; design: dose 5 mg/kg, route intravenous; procedure, shortened: as §1
[7] = Apparent volume of distribution in Sprague-Dawley rat at 5 mg/kg, iv by LC-MS/MS analysis; type: ADME, organism-based; design: dose 5 mg/kg, route intravenous; conditions: in vivo, read-out: Vz; procedure, shortened: as §1
[8] = Cytotoxicity against human KB-0528 cells after 72 hrs by SRB assay; type: functional, cell-based; conditions: KB-0528, 72 h; procedure, shortened: as §2
[9] = Half life in Sprague-Dawley rat plasma at 5 mg/kg, iv by LC-MS/MS analysis; type: ADME, organism-based; design: dose 5 mg/kg, route intravenous; procedure, shortened: as §1
[10] = Cytotoxicity against multidrug-resistant human HL60OR-0604-2 cells after 72 hrs by SRB assay; type: functional, cell-based; procedure, shortened: as §2
[11] = AUC (0 to infinity) in Sprague-Dawley rat at 5 mg/kg, iv by LC-MS/MS analysis; type: ADME, organism-based; design: time infinity, dose 5 mg/kg, route intravenous; conditions: plasma; procedure, shortened: as §1
[12] = Intrinsic clearance in human liver microsomes; type: ADME, Microsome
Procedure, shortened: (§3)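 Test compound at 5 µmol/L with pooled human liver microsomes (0.5 mg/mL) and 1 mM NADPH in 0.1 M potassium phosphate buffer, pH 7.4, at 37 °C. Reactions stopped with acetonitrile at 0, 5, 10, 15, 30 and 60 min. Samples extracted with n-hexane:dichloromethane:isopropanol and spun to remove protein. Remaining parent measured by HPLC-MS (ESI positive).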

Liver microsomes [13] = assay: (§4) Half life in human liver microsomes; type: ADME, Microsome; conditions: microsomes; procedure, shortened: as §3
Liver microsomes [14] = assay: (§5) Metabolic stability in human liver microsomes assessed as unchanged remaining compound after 60 mins; type: ADME, Microsome; conditions: microsomes, 1 h; procedure, shortened: as §3
[15] = Ratio of compound IC50 to docetaxel IC50 for human HL60-0607-2 cells; type: functional
[16] = Ratio of compound IC50 to docetaxel IC50 for human HL60OR-0604-2 cells; type: functional
[17] = as §4; type: ADME, Microsome; conditions: liver microsomes; procedure, shortened: as §3
[18] = as §5; type: ADME, Microsome; conditions: liver microsomes, read-out: Stability; procedure, shortened: as §3

| MRT [1] | AUC(0-t) [5] | clearance [6] | Vd [7] | half-life [9] | AUC(0-inf) [11] | CLint scaled [12] | t1/2 (Liver microsomes [13]) | Stability (Liver microsomes [14]) | half-life [17] | remaining at 1 h [18] | Structure (SMILES) | IC50 [2] | IC50 [3] | IC50 [4] | IC50 [8] | IC50 [10] | Ratio IC50 [15] | Ratio IC50 [16] |
| --- | --- | --- | --- | --- | --- | --- | --- | --- | --- | --- | --- | --- | --- | --- | --- | --- | --- | --- |
| 2.76 h | 2860 ng·h/mL | 29.8 mL/min/kg | 20.2 L/kg | 7.69 h | 2930 ng·h/mL | – | – | – | – | – | CC(=O)O[C@@]12CO[C@@H]1C[C@H](O)[C@@]1(C)C(=O)[C@H](O)C3=C(C)[C@@H](OC(=O)[C@H](O)[C@@H](NC(=O)OC(C)(C)C(F)F)c4ccccc4)C[C@@](O)([C@@H](OC(=O)c4ccccc4)[C@H]21)C3(C)C | 0.176 nM | 0.369 nM | 0.332 nM | 0.282 nM | 0.554 nM | – | – |
| 2.4 h | 1930 ng·h/mL | 42.5 mL/min/kg | 36.2 L/kg | 10.2 h | 1990 ng·h/mL | – | – | – | – | – | CC(=O)O[C@@]12CO[C@@H]1C[C@H](O)[C@@]1(C)C(=O)[C@H](O)C3=C(C)[C@@H](OC(=O)[C@H](O)[C@@H](NC(=O)OC(C)(C)C(F)F)c4ccccc4)C[C@@](O)([C@@H](OC(=O)c4cccc(F)c4)[C@H]21)C3(C)C | 0.183 nM | 0.182 nM | 0.161 nM | – | 0.584 nM | – | – |
| 4.28 h | 3150 ng·h/mL | 25.2 mL/min/kg | 27.4 L/kg | 13.4 h | 3360 ng·h/mL | 3.41 mL/min/kg | 6.08 h | 72.4% | – | – | CC(=O)O[C@@]12CO[C@@H]1C[C@H](O)[C@@]1(C)C(=O)[C@H](O)C3=C(C)[C@@H](OC(=O)[C@H](O)[C@@H](NC(=O)OC(C)(C)C(F)F)c4ccc(F)cc4)C[C@@](O)([C@@H](OC(=O)c4ccccc4)[C@H]21)C3(C)C | 0.0168 nM | 0.885 nM | 0.321 nM | 0.397 nM | 2.08 nM | – | – |
| 3.34 h | 646 ng·h/mL | 125 mL/min/kg | 78.8 L/kg | 7.37 h | 667 ng·h/mL | – | – | – | – | – | CC(=O)O[C@@]12CO[C@@H]1C[C@H](O)[C@@]1(C)C(=O)[C@H](O)C3=C(C)[C@@H](OC(=O)[C@H](O)[C@@H](NC(=O)OC(C)(C)C)c4ccccc4)C[C@@](O)([C@@H](OC(=O)c4ccccc4)[C@H]21)C3(C)C.O.O.O [DOCETAXEL] | 0.0115 nM | 0.234 nM | 0.132 nM | 0.454 nM | 0.114 nM | – | – |
| 2.13 h | 1640 ng·h/mL | 50.3 mL/min/kg | 22 L/kg | 5.06 h | 1660 ng·h/mL | 8.62 mL/min/kg | 2.407 h | 53.8% | – | – | CC(=O)O[C@@]12CO[C@@H]1C[C@H](O)[C@@]1(C)C(=O)[C@H](O)C3=C(C)[C@@H](OC(=O)[C@H](O)[C@@H](NC(=O)OC(C)(C)CF)c4ccc(F)cc4)C[C@@](O)([C@@H](OC(=O)c4ccccc4)[C@H]21)C3(C)C | 0.14 nM | 0.195 nM | 0.232 nM | 0.915 nM | 0.51 nM | – | – |
| 2.3 h | 2190 ng·h/mL | 37.7 mL/min/kg | 22.7 L/kg | 6.8 h | 2240 ng·h/mL | – | – | – | – | – | CC(=O)O[C@@]12CO[C@@H]1C[C@H](O)[C@@]1(C)C(=O)[C@H](O)C3=C(C)[C@@H](OC(=O)[C@H](O)[C@@H](NC(=O)OC(C)(C)CF)c4ccccc4)C[C@@](O)([C@@H](OC(=O)c4cccc(F)c4)[C@H]21)C3(C)C | 0.00111 nM | 0.205 nM | 0.0669 nM | 0.248 nM | 2.97 nM | – | – |
| 2.13 h | 3870 ng·h/mL | 21.3 mL/min/kg | 13.7 L/kg | 7.62 h | 3940 ng·h/mL | – | – | – | – | – | CC(=O)O[C@@]12CO[C@@H]1C[C@H](O)[C@@]1(C)C(=O)[C@H](O)C3=C(C)[C@@H](OC(=O)[C@H](O)[C@@H](NC(=O)OC(C)(C)C(F)(F)F)c4ccccc4)C[C@@](O)([C@@H](OC(=O)c4cccc(F)c4)[C@H]21)C3(C)C | 0.0547 nM | 0.149 nM | 0.108 nM | 0.21 nM | 0.191 nM | – | – |
| 5.62 h | 914 ng·h/mL | 84.8 mL/min/kg | 89.7 L/kg | 12.2 h | 994 ng·h/mL | – | – | – | – | – | CC(=O)O[C@@]12CO[C@@H]1C[C@H](O)[C@@]1(C)C(=O)[C@H](O)C3=C(C)[C@@H](OC(=O)[C@H](O)[C@@H](NC(=O)OC(C)(C)CF)c4ccccc4)C[C@@](O)([C@@H](OC(=O)c4ccccc4)[C@H]21)C3(C)C | 0.156 nM | 0.792 nM | 0.0322 nM | 0.506 nM | 0.958 nM | – | – |
| 2.78 h | 3870 ng·h/mL | 21.3 mL/min/kg | 15.8 L/kg | 8.5 h | 3980 ng·h/mL | 0.36 mL/min/kg | – | – | 57.8 h | 88.5% | CC(=O)O[C@@]12CO[C@@H]1C[C@H](O)[C@@]1(C)C(=O)[C@H](O)C3=C(C)[C@@H](OC(=O)[C@H](O)[C@@H](NC(=O)OC(C)(C)C(F)(F)F)c4ccc(F)cc4)C[C@@](O)([C@@H](OC(=O)c4ccccc4)[C@H]21)C3(C)C | 0.000358 nM | 0.432 nM | 0.332 nM | 0.0259 nM | 0.0155 nM | 20 | 10 |

| Structure (SMILES) | MRT [1] | AUC(0-t) [5] | clearance [6] | Vd [7] | half-life [9] | AUC(0-inf) [11] | CLint scaled [12] | t1/2 (Liver microsomes [13]) | Stability (Liver microsomes [14]) | half-life [17] | remaining at 1 h [18] | IC50 [2] | IC50 [3] | IC50 [4] | IC50 [8] | IC50 [10] | Ratio IC50 [15] | Ratio IC50 [16] |
| --- | --- | --- | --- | --- | --- | --- | --- | --- | --- | --- | --- | --- | --- | --- | --- | --- | --- | --- |
| CC(=O)O[C@@]12CO[C@@H]1C[C@H](O)[C@@]1(C)C(=O)[C@H](O)C3=C(C)[C@@H](OC(=O)[C@H](O)[C@@H](NC(=O)OC(C)(C)C(F)(F)F)c4ccccc4)C[C@@](O)([C@@H](OC(=O)c4ccccc4)[C@H]21)C3(C)C | 2.32 h | 3860 ng·h/mL | 21 mL/min/kg | 18.1 L/kg | 9.91 h | 3960 ng·h/mL | – | – | – | – | – | 0.263 nM | 0.626 nM | 0.694 nM | 0.0834 nM | 0.41 nM | – | – |
